KCNK9 inh = inhibitors of human KCNK9 two-pore domain potassium channel; HEK293 KCNK9, FluxOR thallium flux fluorescence; hits give low values; 1.2% of 310,000 active; B-score at 10 µM; AID 488922;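 active = ratio B-score over 3 SD below the library mean, with starting fluorescence within 5 SD of its mean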;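 also: negative B-score means less thallium flux so channel inhibition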
Target sequence (Q9NPC2 whole entry, looked up, the tested form may be a part): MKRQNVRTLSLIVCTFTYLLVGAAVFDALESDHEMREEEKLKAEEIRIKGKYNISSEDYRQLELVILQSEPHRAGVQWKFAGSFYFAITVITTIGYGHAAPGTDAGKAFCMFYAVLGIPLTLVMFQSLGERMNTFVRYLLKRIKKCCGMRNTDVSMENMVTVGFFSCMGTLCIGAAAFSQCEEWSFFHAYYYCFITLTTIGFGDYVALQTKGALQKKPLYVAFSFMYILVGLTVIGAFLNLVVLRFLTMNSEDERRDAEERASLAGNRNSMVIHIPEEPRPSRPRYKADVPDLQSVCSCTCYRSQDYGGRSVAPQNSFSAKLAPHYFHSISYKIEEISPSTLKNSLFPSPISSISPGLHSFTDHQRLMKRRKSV
KCNK3 block = human KCNK3 channel inhibition, primary screen; CHO-KCNK3 thallium flux, FluxOR fluorescence; hits give low values; B-score at 10 µM; 0.84% of 340,000 active; AID 602410;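 active = B-score under library mean minus 4 SD, starting fluorescence ratio at most library mean plus 5 SD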;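 also: more negative B-score means stronger inhibition of thallium flux through KCNK3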
KCNQ1 inh = inhibitors of human KCNQ1 potassium channel; CHO-K1 KCNQ1, FluxOR thallium flux fluorescence; hits give high values; B-score at 10 µM; 1.3% of 310,000 active;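 active = compounds whose thallium flux B-score, printed positive for inhibition, exceeds three library SD while starting fluorescence stays within three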;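 also: channel opened by potassium depolarization with thallium stimulus after 20 min compound exposure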
Kir21 inh = blocks the mouse Kir2.1 inward-rectifier potassium channel; 0.85% of 310,000 active; HEK293-Kir2.1, FluxOR thallium flux fluorescence; hits give low values; B-score at 10 µM; AID 1672; P35561;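 active = fluorescence ratio B-score at or below minus 3 SD of library scores, with starting-brightness B-score within 2 SD, cut at about -4.2 in these data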;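 also: channel flux triggered by added potassium and thallium sulfate stimulus; B-score of peak minus minimum fluorescence over baseline after thallium stimulus; more negative B-score means stronger Kir2.1 block with less thallium influx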
KCNQ1 act = human KCNQ1 channel potentiation or activation; CHO-K1 KCNQ1, thallium flux FluxOR fluorescence; hits give high values; B-score at 10 µM; P51787; 0.35% of 310,000 active;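 active = fluorescence ratio B-score, a plate-corrected score, at least three library SD, with initial intensity B-score within 5 SD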
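Test system: CHO-K1 cells stably expressing KCNQ1 / Medium: assay buffer / Also added: depolarizing K+/Tl+ stimulus, K2SO4 and Tl2SO4 each 12.5 mM in 5x stock / Incubation: 90 min dye loading and 20 min compound exposure, both at room temperature / Signal: thallium influx via FluxOR fluorescence, kinetic imaging / Evaluation: B score of baseline-normalized fluorescence ratio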
hERG protect = compounds protecting human hERG from proarrhythmic drug block; CHO-hERG, FluxOR thallium flux, dofetilide IC70 present; activation (rescue from dofetilide block), less the hit threshold, % at 10 µM; 0.51% of 310,000 active;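 active = activation above the mean of controls blocked by dofetilide plus 5 SD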;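 also: thallium influx through hERG after potassium depolarization seen as dye fluorescence rise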
KCNK3 confirm = confirmation of human KCNK3 two-pore domain potassium channel inhibitors | 99% of 2,400 active | shares compounds with KCNK3 block | ratio percent of control, % at 10 µM | CHO-KCNK3 thallium flux, FluxOR fluorescence; 0% buffer, 100% carvedilol maximal block | AID 651638;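 active = ratio percent of control, averaged over triplicates, above buffer control mean plus 5 SD, cut at about 64% in these data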;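 also: ratio is the fluorescence rise from min to max over baseline after thallium stimulus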
KCNK3 noninduced = activity in cells without induced KCNK3 expression; shares compounds with KCNK3 block; AID 651747; non-induced KCNK3 parental cells, FluxOR thallium flux; hits give low values; thallium flux ratio (lower = more inhibition) at 10 µM; 40% of 2,400 active;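 active = thallium flux ratio, averaged over three wells, more than 5 SD below the buffer control mean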;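 also: host cells are CHO cells without KCNK3 induction; ratio is peak minus trough fluorescence over baseline then normalized to buffer controls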
Starred values were filed as active, the others as inactive; i = inactive; . = not tested or not shown. The list is not random: actives were taken first. Their share in the collection is about 3.7%.

SMILES	KCNK9 inh	KCNK3 block	KCNQ1 inh	Kir21 inh	KCNQ1 act	hERG protect	KCNK3 confirm	KCNK3 noninduced
O=C(NCCSc1c[nH]c2ccccc12)c1c(F)cccc1F	i	-10*	i	0.48	i	-18	101*	i
O=[N+]([O-])c1cccc(C2NCC(c3ccccc3Cl)c3c2[nH]c2ccccc32)c1 (stereo not drawn)	-8.1*	-9.5*	7*	-0.23	i	-14	125*	0.14*
Cc1ccccc1NC(=O)c1cc2ccccc2o1	i	i	i	-1.9	i	-10	.	.
Cc1ccc(C(=O)c2ccc([N+](=O)[O-])cc2)cc1C	i	i	i	1.7	i	-9	.	.
COC(=O)c1ccccc1NC(=S)NC(=O)c1ccc2c(c1)OCO2	i	i	i	-1.1	i	-8	.	.
CN(C)c1cccc(C(=O)NN2C(=O)NC3(CCCCC3)C2=O)c1	.	i	.	.	.	.	.	.
CN(C)Cc1c(O)ccc2[nH]cnc12	i	-10*	i	0.94	i	-1	80*	i
CC(NC(=O)c1ccc(NC(=O)CC2SC(N3CCCC3)=NC2=O)cc1)c1ccc(S(N)(=O)=O)cc1 (stereo not drawn)	i	i	i	-0.79	i	-14	.	.
O=C(Nc1ccc(CN2CCOCC2)cc1)c1ccc(-c2ccc(Cl)cc2Cl)o1	i	-9.7*	i	-0.01	i	-15	103*	i
CN(C)c1cccc(C(=O)OCc2cc(=O)oc3cc(O)ccc23)c1	i	-9*	i	0.88	i	-16	113*	i
Cc1cccc(-n2c(SCC(=O)N3CC(=O)Nc4ccccc43)nc3ccccc3c2=O)c1	i	-10*	i	-0.02	i	-15	100*	i
CCN(c1cccc(C)c1)S(=O)(=O)c1ccc(-c2cc(C)no2)s1	i	-8.8*	i	1.6	i	-9	103*	i
Cn1c(=O)n(CCCOc2ccc(Cl)cc2)c2ccccc21	i	-8.7*	i	-2.1	i	-11	100*	i
N#CCC(=O)Nc1ccc(C(=O)OCC(=O)N=c2sccn2Cc2ccccc2Cl)cc1	i	-11*	i	2.8	i	-16	92*	i
CN(Cc1cn(C)nc1-c1ccc(Oc2ccccc2)cc1)Cc1cnc2ccccn12	-7*	-9.4*	7*	-5.1*	i	-36	131*	0.13*
COC(=O)C1=C(C)N(C)C(C)=C(C(=O)OC)C1c1ccc(F)c(Br)c1	i	-9.1*	i	-0.99	i	-14	110*	i
N#Cc1cc(-c2ccc(Cl)cc2)cnc1Sc1ccccc1	i	i	i	0.98	i	-11	.	.
Cc1ccc(OCCCNC2CCCC2)cc1	i	i	i	2.4	i	-9	.	.
CCN(CC)CCOC(=O)CCc1cccc2ccccc12	i	i	i	0.04	i	-2	.	.
O=C(CN1CCN(Cc2ccc(F)cc2)CC1)Nc1nc2ccccc2s1	i	i	i	1.5	i	-12	.	.
O=C(Nc1cccnc1)c1cc(-c2cccnc2)nc2ccc(Br)cc12	-7.7*	-13*	i	-2.4	i	-16	124*	0.12*
CCCCNc1oc(-c2cccs2)nc1S(=O)(=O)c1ccccc1	i	-9.5*	i	0.46	i	-10	127*	0.13*
CC(C)C(CCNC(=O)CC(Cc1ccccc1)c1ccco1)c1ccco1 (stereo not drawn)	i	-9.4*	i	-3.1	i	-15	120*	0.15*
CCOc1ccc(C(=O)Nc2cccc3cccnc23)cc1	i	i	i	1.3	i	-7	.	.
CCc1ccc(-c2cc(C)no2)cc1S(=O)(=O)N1CCN(c2ccccc2OC)CC1	i	-9.6*	i	1.1	i	-13	83*	0.15*
SMILES	KCNK9 inh	KCNK3 block	KCNQ1 inh	Kir21 inh	KCNQ1 act	hERG protect	KCNK3 confirm	KCNK3 noninduced
COc1ccc(C(CNC(=O)c2cccc(NS(=O)(=O)c3ccc(Br)cc3)c2)N(C)C)cc1 (stereo not drawn)	i	i	i	-0.86	i	-17	.	.
CC1CCN(C(=O)CSc2nc(=O)n3ccccc3n2)CC1	i	i	i	-0.17	i	-12	.	.
COc1ccccc1/C=N/NC(=O)CSc1ccc2ccccc2n1	i	-11*	i	0.28	i	-7	114*	i
O=C(CCNS(=O)(=O)c1cccc(C(F)(F)F)c1)NC1CC1	.	i	.	.	.	.	.	.
C=CCOC(=O)C1=C(C)NC(=O)NC1c1cn(-c2ccccc2)nc1-c1cccs1 (stereo not drawn)	i	-9.2*	i	1.6	i	-8	120*	0.15*
CC(CNC(=O)c1ccccc1Cl)NC(=O)c1ccccc1Cl (stereo not drawn)	i	i	i	-1.4	i	-4	.	.
O=[N+]([O-])C(=C1SCCS1)C(=C(Cl)Cl)N1CCCCC1	i	-11*	i	1.2	i	-4	105*	i
CN(CCOc1ccccc1)C(=O)c1ccc(F)c(S(=O)(=O)N2CCOCC2)c1	i	i	i	-0.09	i	-18	.	.
O=[N+]([O-])c1ccc(CN2CCN(c3ccc([N+](=O)[O-])cc3)CC2)cc1	i	i	i	0.87	i	-6	.	.
COC(=O)c1ccc2c(c1)C(C)(C)C(/C=C/c1ccc(OC)c(OC)c1OC)=[N+]2C	i	-12*	7*	-7.2*	i	-28	117*	0.09*
CC1CCN(c2ccccc2NC(=O)c2cc3ccccc3o2)CC1	i	-9.7*	i	-1.2	i	-12	106*	i
O=C(N/N=C/c1c[nH]c2ccc(Br)cc12)c1ccn(Cc2ccc(Cl)cc2Cl)n1	-7.2*	-9.8*	i	0.57	i	-12	79*	i
CN(C)c1oc(-c2ccccc2Cl)nc1S(=O)(=O)c1ccccc1	i	-9.3*	i	-0.27	i	-8	108*	i
CCOc1ccccc1Nc1ccnc2cc(Cl)ccc12	i	i	i	0.48	i	-12	.	.
CCCCc1ccc(NC(=O)Cn2c(=O)c(N3CCCCC3)c(N)n(C)c2=O)cc1	.	i	.	.	.	.	.	.
